Laboratory results from ChEMBL document CHEMBL4390663, “Cationic biaryl 1,2,3-triazolyl peptidomimetic amphiphiles: synthesis, antibacterial evaluation and preliminary mechanism of action studies” (Eur J Med Chem, 2019).
Values after ≈ are worked out from the molar mass of the structure shown.

Tests used:
[1] = Cytotoxicity against human HEK293 cells assessed as reduction in cell growth incubated for 20 hrs by resazurin dye-based fluorometric assay
Method in brief: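 HEK293 cells, 5000 per well in DMEM + 10% FBS, exposed to compounds (top 32 μg/mL, 1:2 serial dilution ×8, ≤0.5% DMSO, duplicate) for 20 h at 37 °C, 5% CO2. Resazurin added (2.3 μg/mL final), 3 h further; fluorescence ex 560/em 590 nm. CC50 from sigmoidal dose-response fit against log concentration; tamoxifen standard.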

Staphylococcus aureus [2] = assay: Antimicrobial activity against Staphylococcus aureus ATCC 43300 incubated for 18 hrs by CLSI method; assay type: functional; conditions: ATCC 43300, 18 h
Streptococcus pneumoniae = assay: Antibacterial activity against Streptococcus pneumoniae ATCC 49619 incubated for 24 hrs by CLSI method; assay type: functional; conditions: ATCC 49619, 24 h
Method in brief: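 CLSI broth microdilution in MHB with 2.5% lysed horse blood, 5% CO2, 35 °C, 24 h. Compounds from 5 mg/mL DMSO stocks diluted in water plus double-strength broth; final 0.25–128 μg/mL. […] Triplicate; modal MIC read visually as lowest growth-inhibiting concentration.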

Staphylococcus aureus [3] = assay: Antimicrobial activity against Staphylococcus aureus ATCC 29213 incubated for 24 hrs by CLSI method; assay type: functional; conditions: ATCC 29213, 24 h
Method in brief: (§1)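 Broth microdilution per CLSI aerobic guidance in Mueller Hinton broth, ambient air, 35 °C for 24 h. DMSO stocks were diluted in water, then serially diluted with double-strength broth inoculum added, for final 0.25–128 μg/mL. […] MIC was read visually as the lowest concentration inhibiting growth; the modal value of triplicates was recorded.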

Escherichia coli = assay: Antibacterial activity against Escherichia coli ATCC 25922 incubated for 18 hrs by CLSI method; assay type: functional; conditions: ATCC 25922, 18 h
Method in brief: (§2)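 Screen run by CO-ADD: mid-log cultures in cation-adjusted MHB, 5 × 10^5 CFU/mL, compounds at up to 32 μg/mL in 1:2 serial dilutions (8 steps), final DMSO ≤0.5%, duplicate. 37 °C for 18 h without shaking; OD600 read against media-only and untreated-bacteria references. MIC = lowest concentration giving ≥80% inhibition; colistin standard.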

Enterococcus faecalis = assay: Antibacterial activity against Enterococcus faecalis ATCC 29212 incubated for 24 hrs by CLSI method; assay type: functional; conditions: ATCC 29212, 24 h
Clostridioides difficile [4] = assay: Antibacterial activity against Clostridium difficile ATCC 700057 incubated for 48 hrs by CLSI method; assay type: functional; conditions: ATCC 700057, 48 h
Method in brief: (§3)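 Broth microdilution per CLSI anaerobe method in pre-reduced (2-4 h) Brucella broth with haemin and vitamin K, 35 °C anaerobically for 48 h. Compounds from 5 mg/mL DMSO stocks, twofold dilutions in water mixed with double-strength broth; final 0.25–128 μg/mL. […] Triplicate; modal MIC read visually as lowest concentration inhibiting growth.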

Klebsiella pneumoniae = assay: Antibacterial activity against Klebsiella pneumoniae 700603 incubated for 18 hrs by CLSI method; assay type: functional; conditions: Klebsiella pneumoniae, 700603, 18 h; method in brief: as §2
Pseudomonas aeruginosa = assay: Antimicrobial activity against Pseudomonas aeruginosa ATCC 27853 incubated for 18 hrs by CLSI method; assay type: functional; conditions: ATCC 27853, 18 h; method in brief: as §2
Clostridioides difficile [5] = assay: Antibacterial activity against Clostridium difficile NSW132 RT027 incubated for 48 hrs by CLSI method; assay type: functional; conditions: NSW132 RT027, 48 h; method in brief: as §3
Staphylococcus aureus [6] = assay: Antibacterial activity against methicillin-resistant Staphylococcus aureus NCTC 10442 incubated for 24 hrs by CLSI method; assay type: functional; conditions: NCTC 10442, 24 h; method in brief: as §1
Acinetobacter baumannii = assay: Antimicrobial activity against Acinetobacter baumannii ATCC 19606 incubated for 18 hrs by CLSI method; assay type: functional; conditions: ATCC 19606 = CIP 70.34 = JCM 6841, 18 h; method in brief: as §2

SMILES | CC50 at 20 h [1] | MIC (Staphylococcus aureus [2]) | MIC (Streptococcus pneumoniae) | MIC (Staphylococcus aureus [3]) | MIC (Escherichia coli) | MIC (Enterococcus faecalis) | MIC (Clostridioides difficile [4]) | MIC (Klebsiella pneumoniae) | MIC (Pseudomonas aeruginosa) | MIC (Clostridioides difficile [5]) | MIC (Staphylococcus aureus [6]) | MIC (Acinetobacter baumannii)
CC/C(=C(\c1ccccc1)c1ccc(OCCN(C)C)cc1)c1ccccc1 [TAMOXIFEN] | 13.1 µg/mL (≈ 35.3 µM) |  |  |  |  |  |  |  |  |  |  | 
CC(C)CCOc1ccccc1-c1ccccc1OCc1cn(C[C@@H](CCCNC(=N)N)NC(=O)[C@@H](CCCCN)n2cc(Cc3ccccc3)nn2)nn1.Cl.Cl | 17.8 µg/mL | 4 µg/mL | 4 µg/mL | 4 µg/mL | 8 µg/mL | 8 µg/mL | 64 µg/mL | 32 µg/mL | 16 µg/mL | 64 µg/mL | 4 µg/mL | 16 µg/mL
CC(C)CCOc1ccccc1-c1ccccc1OCc1cn(C[C@@H](CCCNC(=N)N)NC(=O)[C@@H](CCCCN)n2cc(C3CCCCC3)nn2)nn1.Cl.Cl | 15.3 µg/mL | 4 µg/mL | 4 µg/mL | 4 µg/mL | 8 µg/mL | 8 µg/mL | 32 µg/mL | 32 µg/mL | 8 µg/mL | 32 µg/mL | 4 µg/mL | 8 µg/mL
CC(C)CCOc1ccc2ccccc2c1-c1c(OCc2cn(C[C@@H](CCCCN)NC(=O)C3(N)CCOCC3)nn2)ccc2ccccc12.Cl.Cl |  |  | 16 µg/mL | 16 µg/mL |  | 16 µg/mL | 32 µg/mL |  |  | 64 µg/mL | 16 µg/mL | 
CC(C)CCOc1ccccc1-c1ccccc1OCc1cn(C[C@@H](CCCCN)NC(=O)[C@@H](CCCNC(=N)N)n2cc(Cc3ccccc3)nn2)nn1.Cl.Cl | 21.9 µg/mL | 4 µg/mL | 4 µg/mL | 8 µg/mL | 16 µg/mL | 16 µg/mL | 16 µg/mL | 16 µg/mL | 16 µg/mL | 16 µg/mL | 8 µg/mL | 8 µg/mL
CC(C)CCOc1ccc2ccccc2c1-c1c(OCc2cn(C[C@@H](CCCCN)NC(=O)C3=CCCC3)nn2)ccc2ccccc12.Cl |  |  | 16 µg/mL | 8 µg/mL |  | 8 µg/mL | 32 µg/mL |  |  | 64 µg/mL | 8 µg/mL | 
CC(C)CCOc1ccc2ccccc2c1-c1c(OCc2cn(C[C@@H](CCCCN)NC(=O)[C@@H](CCCNC(=N)N)NC(=O)OCC3c4ccccc4-c4ccccc43)nn2)ccc2ccccc12.Cl.Cl |  |  | 8 µg/mL | 8 µg/mL |  | 8 µg/mL | 32 µg/mL |  |  | 64 µg/mL | 8 µg/mL | 
CC(C)CCOc1ccc2ccccc2c1-c1c(OCc2cn(C[C@@H](CCCCN)NC(=O)c3cccs3)nn2)ccc2ccccc12.Cl |  |  | 16 µg/mL | 8 µg/mL |  | 8 µg/mL | 32 µg/mL |  |  | 64 µg/mL | 8 µg/mL | 
CC(C)CCOc1ccc2ccccc2c1-c1c(OCc2cn(C[C@@H](CCCCN)NC(=O)C3CC3)nn2)ccc2ccccc12.Cl |  |  | 16 µg/mL | 8 µg/mL |  | 8 µg/mL | 16 µg/mL |  |  | 64 µg/mL | 8 µg/mL | 
CC(C)CCOc1ccc2ccccc2c1-c1c(OCc2cn(C[C@@H](CCCCN)NC(=O)CCCc3ccccc3)nn2)ccc2ccccc12.Cl |  |  | 32 µg/mL | 8 µg/mL |  | 8 µg/mL | 32 µg/mL |  |  | 64 µg/mL | 16 µg/mL | 
CC(C)CCOc1ccc2ccccc2c1-c1c(OCc2cn(C[C@@H](CCCCN)NC(=O)CC(C)C)nn2)ccc2ccccc12.Cl |  |  | 16 µg/mL | 8 µg/mL |  | 8 µg/mL | 16 µg/mL |  |  | 32 µg/mL | 8 µg/mL | 
CC(C)CCOc1ccc2ccccc2c1-c1c(OCc2cn(C[C@@H](CCCCN)NC(=O)c3ccccc3)nn2)ccc2ccccc12.Cl |  |  | 16 µg/mL | 8 µg/mL |  | 8 µg/mL | 32 µg/mL |  |  | 32 µg/mL | 8 µg/mL | 
CC(C)CCOc1ccc2ccccc2c1-c1c(OCc2cn(C[C@@H](CCCCN)NC(=O)Cc3ccc(Br)cc3)nn2)ccc2ccccc12.Cl |  |  | 32 µg/mL | 4 µg/mL |  | 8 µg/mL | 32 µg/mL |  |  | 64 µg/mL | 8 µg/mL | 
CC(C)CCOc1ccc2ccccc2c1-c1c(OCc2cn(C[C@@H](CCCCN)NC(=O)[C@@H](CCCNC(=N)N)NC(=O)CCCc3ccccc3)nn2)ccc2ccccc12.Cl.Cl |  |  | 4 µg/mL | 2 µg/mL |  | 2 µg/mL | 8 µg/mL |  |  | 16 µg/mL | 4 µg/mL | 
CC(C)CCOc1ccc2ccccc2c1-c1c(OCc2cn(C[C@@H](CCCCN)NC(=O)c3ccco3)nn2)ccc2ccccc12.Cl |  |  | 16 µg/mL | 8 µg/mL |  | 8 µg/mL | 16 µg/mL |  |  | 32 µg/mL | 8 µg/mL | 
CC(C)CCOc1ccc2ccccc2c1-c1c(OCc2cn(C[C@@H](CCCCN)NC(=O)C3=CCCCC3)nn2)ccc2ccccc12.Cl |  |  | 16 µg/mL | 8 µg/mL |  | 8 µg/mL | 32 µg/mL |  |  | 32 µg/mL | 8 µg/mL | 
CC(C)CCOc1ccc2ccccc2c1-c1c(OCc2cn(C[C@@H](CCCCN)NC(=O)OCc3ccccc3)nn2)ccc2ccccc12.Cl |  |  | 16 µg/mL | 4 µg/mL |  | 8 µg/mL | 32 µg/mL |  |  | 32 µg/mL | 8 µg/mL | 
CC(C)CCOc1ccc2ccccc2c1-c1c(OCc2cn(C[C@@H](CCCCN)NC(=O)c3ccc4ccccc4c3)nn2)ccc2ccccc12.Cl |  |  | 32 µg/mL | 16 µg/mL |  | 8 µg/mL | 64 µg/mL |  |  | 64 µg/mL | 16 µg/mL | 
CC(C)CCOc1ccc2ccccc2c1-c1c(OCc2cn(C[C@@H](CCCCN)NC(=O)[C@@H]3CCC(=O)N3)nn2)ccc2ccccc12.Cl |  |  | 32 µg/mL | 16 µg/mL |  | 16 µg/mL | 32 µg/mL |  |  | 64 µg/mL | 16 µg/mL | 
Cc1ccc(CC(=O)N[C@H](CCCCN)Cn2cc(COc3ccc4ccccc4c3-c3c(OCCC(C)C)ccc4ccccc34)nn2)cc1.Cl |  |  | 32 µg/mL | 8 µg/mL |  | 8 µg/mL | 16 µg/mL |  |  | 32 µg/mL | 8 µg/mL | 
